Reference: ChEMBL document CHEMBL2390882, “Synthesis and biological evaluation of novel thiazolidinone derivatives as potential anti-inflammatory agents” (Eur J Med Chem, 2013)
“And” between values parts separate entries of the source, which are not always exact repeats. Equal entries are not always repeated. The source made the active and inactive calls. No cut-off for these calls is given here.

Experiments:
RAW264.7 [1] = experiment: Cytotoxicity against mouse RAW264.7 cells assessed as cell viability at 20 uM after 48 hrs by MTT assay; format: cell-based; conditions: raw264.7, 48 h
Procedure, shortened: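 RAW264.7 cells seeded at 5000/well in 1640 medium with 5% heat-inactivated serum and grown 24 h before treatment. Compounds (DMSO stock) tested at 20 µM final for 48 h. MTT (5 mg/ml in 0.9% NaCl) added for 3 h, formazan dissolved in DMSO, absorbance read at 570 nm.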

RAW264.7 [2] = experiment: Antiinflammatory activity in mouse RAW264.7 cells assessed as inhibition of LPS-induced IL6 release at 10 uM incubated for 2 hrs prior to LPS challenge measured after 22 hrs by ELISA relative to LPS-treated control; format: functional; conditions: for inhibition at 10 µM: Mus musculus, RAW264.7
Procedure, shortened: (§1)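 RAW 264.7 macrophages in DMEM with 10% heat-inactivated FBS, plated at 4.0×10⁵/plate overnight. Pretreated 2 h with compound at 10 µM (curcumin 10 µM as reference), then LPS 0.5 µg/ml for 22 h. Medium cytokine measured by mouse ELISA kit and normalized to cell-lysate total protein. Expressed as % of LPS control, mean ±SEM of 4 independent experiments.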

RAW264.7 [3] = experiment: Antiinflammatory activity in mouse RAW264.7 cells assessed as inhibition of LPS-induced TNFalpha release at 10 uM incubated for 2 hrs prior to LPS challenge measured after 22 hrs by ELISA relative to LPS-treated control; format: functional; procedure, shortened: as §1
RAW264.7 [4] = experiment: Antiinflammatory activity in mouse RAW264.7 cells assessed as inhibition of LPS-induced IL6 release incubated for 2 hrs prior to LPS challenge measured after 22 hrs by ELISA; format: functional, cell-based
Procedure, shortened: (§2)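 RAW 264.7 cells plated at 1.2×10⁶/plate overnight, pretreated 2 h at 0.3, 1.1, 3.3 and 10 µM, then stimulated with LPS 0.5 µg/ml for 22 h. Secreted cytokine quantified by ELISA and normalized to total cell protein, given as % of LPS control. IC50 derived from the concentration-response, 3-5 independent experiments.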

RAW264.7 [5] = experiment: Antiinflammatory activity in mouse RAW264.7 cells assessed as inhibition of LPS-induced TNFalpha release incubated for 2 hrs prior to LPS challenge measured after 22 hrs by ELISA; format: functional, cell-based; procedure, shortened: as §2
Mus musculus [6] = experiment: Antiinflammatory activity in C57BL/6 mouse assessed as decrease in LPS-induced septic death at 15 mg/kg, ip administered 15 mins prior to LPS challenge measured every 1 day for 7 days relative to LPS-treated control; format: functional, organism-based; set-up: dose 15 mg/kg
Procedure, shortened: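 Male C57BL/6 mice, 18-22 g ([…]), acclimatized at least 7 days. Drug at 2 mg/mL in macrogol 15 hydroxystearate (5-10%) with or without MCT (0.5-2%), dosed i.p. 15 min before LPS (20 mg/kg i.v.). Vehicle controls received 10% solubilizer with 2% MCT. Survival recorded daily for 7 days, n=12 per group.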

Mus musculus [7] = experiment: Antiinflammatory activity in LPS-treated C57BL/6 mouse assessed as survival rate at 15 mg/kg, ip administered 15 mins measured every 1 day for 7 days relative to LPS-treated control; format: functional; conditions: C57BL/6, ip, route intraperitoneal
Procedure, shortened: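 Male C57BL/6 mice (18-22 g, acclimatized ≥7 days) got LPS 20 mg/kg i.v. and drug 15 mg/kg i.p. either 15 min before or 15 min after. The drug was given at 2 mg/mL in macrogol 15 hydroxystearate (5-10% final), with or without MCT (0.5-2%), dissolved at 37 °C. Controls received vehicle. Survival was recorded daily for 7 days, with 12 mice per group.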

Row | Structure (SMILES) | Activity (RAW264.7 [1]) | inhibition (RAW264.7 [2]) | inhibition (RAW264.7 [3]) | other results
1 | O=c1/c(=C/c2cccc(Cl)c2Cl)sc2nc3ccccc3n12 | Non-toxic | Active | Active | –
2 | CCOC(=O)C1=C(C)N=c2s/c(=C\c3cccn3C)c(=O)n2C1c1ccccc1 (centres undefined) | Non-toxic | – | – | IC50 (RAW264.7 [4]): 6.39 µM; IC50 (RAW264.7 [5]): > 10 µM; inhibition (INH) (RAW264.7 [2]): 50% and 87%; inhibition at 10 µM (RAW264.7 [3]): 60%
3 | O=c1/c(=C/c2ccccc2Br)sc2nc3ccccc3n12 | Non-toxic | Active | Active | –
4 | CCOC(=O)C1=C(C)N=c2s/c(=C\c3ccc(N4CCOCC4)cc3)c(=O)n2C1c1ccccc1 (centres undefined) | Non-toxic | – | – | Activity (Mus musculus [6]): inactive; survival at 15 mg/kg (Mus musculus [7]): 70%; IC50 (RAW264.7 [4]): 0.83 µM; inhibition (RAW264.7 [4]): Dose-dependent effect; IC50 (RAW264.7 [5]): 4.17 µM; inhibition (RAW264.7 [5]): Dose-dependent effect; inhibition at 10 µM (RAW264.7 [2]): 92%; inhibition at 10 µM (RAW264.7 [3]): 62%
5 | O=c1/c(=C/c2ccccc2[N+](=O)[O-])sc2nc3ccccc3n12 | Non-toxic | Active | Active | –
6 | O=c1/c(=C/c2cccs2)sc2nc3ccccc3n12 | Non-toxic | Active | Active | –
7 | Cc1ccc(/C=c2\sc3n(c2=O)CCN=3)s1 | Non-toxic | Active | – | inhibition at 10 µM (RAW264.7 [3]): > 50%
8 | O=c1/c(=C/c2ccccc2Br)sc2ncnn12 | Non-toxic | – | – | inhibition at 10 µM (RAW264.7 [2]): > 50%; inhibition at 10 µM (RAW264.7 [3]): > 50%
9 | COc1ccccc1/C=c1\sc2nc3ccccc3n2c1=O | Non-toxic | Active | Active | –
10 | O=c1/c(=C/c2c[nH]c3ccccc23)sc2ncnn12 | Non-toxic | – | Active | inhibition at 10 µM (RAW264.7 [2]): > 50%
11 | CCOC(=O)C1=C(C)N=c2s/c(=C\c3ccccc3Br)c(=O)n2C1c1ccccc1 (centres undefined) | Non-toxic | Active | Active | –
12 | Cn1cccc1/C=c1\sc2n(c1=O)CCN=2 | Non-toxic | – | – | inhibition at 10 µM (RAW264.7 [2]): > 50%; inhibition at 10 µM (RAW264.7 [3]): > 50%
13 | Cc1ccc(/C=c2\sc3nc4ccccc4n3c2=O)s1 | Non-toxic | Active | Active | –
14 | Cc1ccc(/C=c2\sc3nc4ccccc4n3c2=O)c(C)c1 | Non-toxic | Active | Active | –
15 | Cc1ccc(/C=c2\sc3ncnn3c2=O)s1 | Non-toxic | Active | Active | –
16 | CCOc1ccc(Br)cc1/C=c1\sc2nc3ccccc3n2c1=O | Non-toxic | Active | Active | –

Row | Structure (SMILES) | Activity (RAW264.7 [1]) | inhibition (RAW264.7 [2]) | inhibition (RAW264.7 [3]) | other results
17 | O=c1/c(=C/c2c[nH]c3ccccc23)sc2nc3ccccc3n12 | Non-toxic | – | Active | inhibition at 10 µM (RAW264.7 [2]): > 50%
18 | O=c1/c(=C/c2ccc(N3CCOCC3)cc2)sc2nc3ccccc3n12 | Non-toxic | Active | Active | –
19 | O=c1/c(=C/c2ccccc2Cl)sc2n1CCN=2 | Non-toxic | Active | Active | –
20 | O=c1/c(=C/c2ccccc2F)sc2nc3ccccc3n12 | Non-toxic | Active | Active | –
21 | COc1cccc(/C=c2\sc3ncnn3c2=O)c1OC | Non-toxic | Active | Active | –
22 | CCOC(=O)C1=C(C)N=c2s/c(=C\c3cccc4ccccc34)c(=O)n2C1c1ccccc1 (centres undefined) | Non-toxic | Active | Active | –
23 | O=c1/c(=C/c2ccc(N3CCOCC3)cc2)sc2n1CCN=2 | Non-toxic | – | Active | inhibition at 10 µM (RAW264.7 [2]): > 50%
24 | CCOC(=O)C1=C(C)N=c2s/c(=C\c3ccc(C)cc3C)c(=O)n2C1c1ccccc1 (centres undefined) | Non-toxic | Active | Active | –
25 | O=c1/c(=C/c2ccc3ccccc3c2)sc2nc3ccccc3n12 | Non-toxic | Active | Active | –
26 | O=c1/c(=C/c2ccc(N3CCOCC3)cc2)sc2ncnn12 | Non-toxic | – | – | inhibition at 10 µM (RAW264.7 [2]): > 50%; inhibition at 10 µM (RAW264.7 [3]): > 50%
27 | O=c1/c(=C/c2ccccc2Cl)sc2nc3ccccc3n12 | Non-toxic | Active | Active | –
28 | COc1ccc(/C=c2\sc3nc4ccccc4n3c2=O)cc1O | Non-toxic | Active | Active | –
29 | CCOC(=O)C1=C(C)N=c2s/c(=C\c3ccccc3F)c(=O)n2C1c1ccccc1 (centres undefined) | Non-toxic | Active | Active | –
30 | CCOC(=O)C1=C(C)N=c2s/c(=C\c3ccc(C)s3)c(=O)n2C1c1ccccc1 (centres undefined) | Non-toxic | – | Active | inhibition at 10 µM (RAW264.7 [2]): > 50%
31 | COc1cc(/C=c2\sc3nc4ccccc4n3c2=O)ccc1O | Non-toxic | Active | Active | –
32 | CCOC(=O)C1=C(C)N=c2s/c(=C\c3cccc(OC)c3O)c(=O)n2C1c1ccccc1 (centres undefined) | Non-toxic | Active | Active | –
